Experimental data of several laboratories.
Each line is one published result; the experiments were not run side by side.

The AUC(0-t) of C[C@]12CC[C@H](n3ccnc3)CC1=CC[C@@H]1[C@@H]2CC[C@]2(C)C(n3cnc4ccccc43)=CC[C@@H]12.Cl.Cl is reported as 1870 ng·h/mL (male CD-1 mouse, plasma; intravenous, 1 mg/kg).
Nc1c2c(nc3c1C(c1ccc(Cl)c(Cl)c1)c1ccc(OCC(=O)c4ccccc4)cc1O3)CCCC2 (stereo not drawn) gave a viability of 45.9% (SH-SY5Y; cell growth or viability, MTT; 25 µM).
CCCCNC(=O)Oc1ccc(OCc2ccccc2)cc1 has a half-life of 7 min (metabolic stability; male Wistar rat, liver S9; 1 µM, pH 7.4).
Nc1c2c(nc3c1C(c1cccc([N+](=O)[O-])c1)c1ccc(OS(=O)(=O)c4ccc(F)cc4)cc1O3)CCCC2 (stereo not drawn) gave a viability of 63.4% (SH-SY5Y; cell growth or viability, MTT; 6.3 µM).
The IC50 of CCCCCCCCCCOc1cc2c(O)c(C(=O)OCC)cnc2cc1OCC is reported as > 100 µM (CHO; cell growth or viability; 72 h).
COC(=O)C1CCN(C(=O)c2ccc(NCc3cnc4nc(N)nc(N)c4n3)cc2)CC1 gave an inhibition of -7.15% (Cytochrome P450 2C9 (CYP2C9, Homo sapiens, UniProt P11712); enzyme activity, inhibitor, luciferase; 10 µM).
COc1cc2c(cc1C(=O)Nc1ccc(C(C)(C)C)cc1)CCCCC2 has a CC50 of 148 µM (NHDF; cell growth or viability, ATP luminescence; 24 h).
With COc1ccc(S(=O)(=O)Oc2ccc3c(c2)Oc2nc4c(c(N)c2C3c2cccc(OC)c2)CCCC4)cc1 (stereo not drawn) the viability was 48.9% (SH-SY5Y; cell growth or viability, MTT; 100 µM).
The half-life of CCCCCn1cc(C(=O)Nc2cccc3ccccc23)c2ccccc21 is reported as 2.21 min (metabolic stability; Sprague-Dawley rat, liver microsomes; 1 µM, pH 7.4).
Cc1cc(C)nc(Nc2ncc(C(=O)NCCc3c(C)[nH]c4ccccc34)cn2)c1 gave a half-life of 22 min (metabolic stability; male Sprague-Dawley rat, hepatocytes; 1 µM).
With Nc1c2c(nc3c1C(c1ccc(Cl)c(Cl)c1)c1ccc(OCC(=O)c4ccc(Cl)cc4)cc1O3)CCCC2 (stereo not drawn) the viability was 71.6% (SH-SY5Y; cell growth or viability, MTT; 6.3 µM).
CCC[C@@](N)(CO)CCc1ccc(OCCCCCC(C)C)cc1 gave an AUC(0-t) of 0.227 µM·h (mouse, plasma; oral, 10 mg/kg).
